Measured values taken from ChEMBL document CHEMBL4392864, “Diketopiperazine-Type Alkaloids from a Deep-Sea-Derived Aspergillus puniceus Fungus and Their Effects on Liver X Receptor α” (J Nat Prod, 2019).
Calls of active or inactive are those of the source.

How the values were obtained:
[1] = molecular target: T1, Tyrosine-protein phosphatase non-receptor type 11 (Homo sapiens, UniProt Q06124); assay: Inhibition of recombinant human SHP2 expressed in Escherichia coli […] preincubated for 15 mins followed by substrate addition and measured after 60 mins
T1 sequence (Q06124 whole entry): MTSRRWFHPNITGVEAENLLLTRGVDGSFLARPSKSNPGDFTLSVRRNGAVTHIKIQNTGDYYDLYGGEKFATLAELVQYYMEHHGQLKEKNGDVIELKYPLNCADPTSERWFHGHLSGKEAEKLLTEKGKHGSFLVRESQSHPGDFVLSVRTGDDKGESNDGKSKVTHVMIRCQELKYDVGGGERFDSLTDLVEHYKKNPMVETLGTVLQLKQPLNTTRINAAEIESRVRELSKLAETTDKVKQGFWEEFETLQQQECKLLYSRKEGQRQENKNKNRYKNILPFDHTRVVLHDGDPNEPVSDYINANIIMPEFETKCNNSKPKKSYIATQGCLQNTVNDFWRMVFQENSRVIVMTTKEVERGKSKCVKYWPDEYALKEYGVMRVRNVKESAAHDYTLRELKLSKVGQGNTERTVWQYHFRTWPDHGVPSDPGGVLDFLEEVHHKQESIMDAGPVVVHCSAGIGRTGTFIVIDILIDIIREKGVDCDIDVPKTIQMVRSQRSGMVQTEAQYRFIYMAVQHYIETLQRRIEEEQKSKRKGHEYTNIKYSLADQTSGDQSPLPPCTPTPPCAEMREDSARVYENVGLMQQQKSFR
Outline: (§1)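 Recombinant human phosphatases were expressed in E. coli and purified. Enzyme and compound were preincubated for 15 min at room temperature in pH 6.5 buffer (50 mM HEPES, 100 mM NaCl, 1 mM EDTA, 1 mM DTT). Buffer containing 50 mM pNPP was then added and the mix incubated for 60 min at 37 °C. Product p-nitrophenol was read at 405 nm. Assays were run in triplicate and IC50 derived.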

[2] = molecular target: L-lactate dehydrogenase A chain (Homo sapiens) (UniProt P00338); assay: Inhibition of recombinant human LDHA expressed in Escherichia coli […] preincubated for 15 mins followed by substrate addition and measured after 60 mins
Pyricularia oryzae = assay: Antifungal activity against Pyricularia oryzae HNM 1003 assessed as growth inhibition at 0.6 mM measured after 48 hrs by microbroth dilution method; format: functional; details: HNM 1003, 48 h, read-out: GI
[3] = molecular target: T2, Tyrosine-protein phosphatase non-receptor type 9 (Homo sapiens, UniProt P43378); assay: Inhibition of recombinant human MEG2 expressed in Escherichia coli […] preincubated for 15 mins followed by substrate addition and measured after 60 mins; outline: as §1
T2 sequence (P43378 whole entry): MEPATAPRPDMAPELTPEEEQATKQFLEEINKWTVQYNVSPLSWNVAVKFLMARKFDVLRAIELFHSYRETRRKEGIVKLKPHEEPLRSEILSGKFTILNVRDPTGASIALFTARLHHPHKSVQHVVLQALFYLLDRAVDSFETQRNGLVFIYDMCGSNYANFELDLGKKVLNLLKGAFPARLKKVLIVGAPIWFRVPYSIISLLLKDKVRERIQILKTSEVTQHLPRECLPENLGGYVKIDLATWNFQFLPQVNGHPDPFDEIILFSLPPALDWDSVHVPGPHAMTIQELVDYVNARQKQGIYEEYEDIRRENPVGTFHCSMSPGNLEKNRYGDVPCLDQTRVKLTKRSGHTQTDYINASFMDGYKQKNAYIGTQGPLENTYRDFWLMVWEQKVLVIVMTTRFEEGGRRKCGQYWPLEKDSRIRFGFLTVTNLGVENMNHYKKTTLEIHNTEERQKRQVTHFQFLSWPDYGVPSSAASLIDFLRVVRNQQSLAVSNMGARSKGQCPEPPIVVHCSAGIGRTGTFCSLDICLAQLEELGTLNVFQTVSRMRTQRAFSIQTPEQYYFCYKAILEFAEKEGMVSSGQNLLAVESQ

Fusarium oxysporum = assay: Antifungal activity against Fusarium oxysporum HNM 1003 assessed as growth inhibition at 0.6 mM measured after 48 hrs by microbroth dilution method; format: functional; details: HNM 1003, 48 h, read-out: GI
Outline: (§2)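 Fungi were grown on PDA plates for 6−8 days at 30 °C, then the mycelia were moved into PD medium and filtered through cotton to give a spore suspension. Each well held PD medium, sample from a 10 mg/mL DMSO stock at about 0.6 mM, and spores (1 × 10^6 CFU). DMSO served as the negative control. OD600 was read at 0 and 48 h at 28 °C and percent growth inhibition calculated.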

[4] = molecular target: Indoleamine 2,3-dioxygenase 1 (Homo sapiens, UniProt P14902); assay: Inhibition of recombinant human IDO1 expressed in Escherichia coli […] preincubated for 15 mins followed by substrate addition and measured after 60 mins
Chain of Indoleamine 2,3-dioxygenase 1 (P14902 whole entry): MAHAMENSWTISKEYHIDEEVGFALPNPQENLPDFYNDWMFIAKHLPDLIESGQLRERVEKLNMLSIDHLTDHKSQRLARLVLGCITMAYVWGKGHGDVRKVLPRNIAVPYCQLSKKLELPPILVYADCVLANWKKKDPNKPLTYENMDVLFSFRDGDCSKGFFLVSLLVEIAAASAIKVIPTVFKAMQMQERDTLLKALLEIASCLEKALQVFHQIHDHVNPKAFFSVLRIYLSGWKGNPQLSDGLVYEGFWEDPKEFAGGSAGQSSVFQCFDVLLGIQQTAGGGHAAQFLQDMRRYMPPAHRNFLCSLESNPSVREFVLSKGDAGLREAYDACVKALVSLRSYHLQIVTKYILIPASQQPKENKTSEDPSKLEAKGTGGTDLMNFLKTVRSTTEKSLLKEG

[5] = molecular target: T3, Tyrosine-protein phosphatase non-receptor type 2 (Homo sapiens, UniProt P17706); assay: Inhibition of recombinant human TCPTP expressed in Escherichia coli […] preincubated for 15 mins followed by substrate addition and measured after 60 mins; outline: as §1
T3 sequence (P17706 whole entry): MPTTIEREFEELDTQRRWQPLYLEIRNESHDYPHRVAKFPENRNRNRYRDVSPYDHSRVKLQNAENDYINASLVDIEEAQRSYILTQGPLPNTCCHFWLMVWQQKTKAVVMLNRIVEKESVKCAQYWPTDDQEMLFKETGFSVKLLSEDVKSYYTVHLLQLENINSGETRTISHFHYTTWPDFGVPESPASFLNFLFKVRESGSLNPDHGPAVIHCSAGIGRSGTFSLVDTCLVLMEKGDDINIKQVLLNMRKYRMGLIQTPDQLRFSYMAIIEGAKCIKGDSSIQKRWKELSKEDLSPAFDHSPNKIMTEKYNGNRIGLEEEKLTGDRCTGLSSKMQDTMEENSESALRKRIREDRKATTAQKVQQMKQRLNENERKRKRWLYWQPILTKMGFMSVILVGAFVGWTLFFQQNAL

[6] = molecular target: T4, Tyrosine-protein phosphatase non-receptor type 1 (Homo sapiens, UniProt P18031); assay: Inhibition of recombinant human PTP1B expressed in Escherichia coli […] preincubated for 15 mins followed by substrate addition and measured after 60 mins; outline: as §1
T4 sequence (P18031 whole entry): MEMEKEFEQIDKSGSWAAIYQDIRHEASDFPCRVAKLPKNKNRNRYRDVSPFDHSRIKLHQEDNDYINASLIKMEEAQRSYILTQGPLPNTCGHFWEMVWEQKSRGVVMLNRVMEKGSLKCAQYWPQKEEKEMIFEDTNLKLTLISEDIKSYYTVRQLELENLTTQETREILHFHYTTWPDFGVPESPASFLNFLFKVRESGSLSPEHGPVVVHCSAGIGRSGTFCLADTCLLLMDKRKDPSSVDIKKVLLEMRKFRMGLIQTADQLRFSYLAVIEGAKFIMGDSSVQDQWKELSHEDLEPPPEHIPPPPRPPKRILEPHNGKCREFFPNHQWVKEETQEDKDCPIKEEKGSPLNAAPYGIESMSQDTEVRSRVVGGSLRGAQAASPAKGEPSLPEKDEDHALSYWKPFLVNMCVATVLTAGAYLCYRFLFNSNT

[7] = system: Colletotrichum gloeosporioides; assay: Antifungal activity against Colletotrichum gloeosporioides HNM 1003 assessed as growth inhibition at 0.6 mM measured after 48 hrs by microbroth dilution method; format: functional; details: HNM 1003, 48 h, read-out: GI; outline: as §2
[8] = molecular target: T5, Oxysterols receptor LXR-alpha (Homo sapiens, UniProt Q13133); assay: Transactivation of recombinant GAL4-fused human LXRalpha LBD (163 to 447 residues) expressed in human L02 cells measured after 24 hrs by luciferase reporter gene assay; format: cell-based
T5 sequence (Q13133 whole entry): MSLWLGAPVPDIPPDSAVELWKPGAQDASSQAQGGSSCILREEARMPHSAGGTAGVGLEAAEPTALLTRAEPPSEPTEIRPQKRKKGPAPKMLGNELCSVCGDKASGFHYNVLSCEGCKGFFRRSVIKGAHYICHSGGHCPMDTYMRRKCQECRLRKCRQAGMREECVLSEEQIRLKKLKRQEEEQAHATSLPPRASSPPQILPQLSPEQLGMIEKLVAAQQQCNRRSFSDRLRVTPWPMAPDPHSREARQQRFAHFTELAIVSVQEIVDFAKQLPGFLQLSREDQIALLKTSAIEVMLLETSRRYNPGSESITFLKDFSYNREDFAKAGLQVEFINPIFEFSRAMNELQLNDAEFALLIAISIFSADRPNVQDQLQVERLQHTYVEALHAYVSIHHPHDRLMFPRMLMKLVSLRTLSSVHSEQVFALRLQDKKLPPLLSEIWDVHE

[9] = molecular target: Tyrosine-protein phosphatase non-receptor type 6 (Homo sapiens, UniProt P29350); assay: Inhibition of recombinant human SHP1 expressed in Escherichia coli […] preincubated for 15 mins followed by substrate addition and measured after 60 mins; outline: as §1
Chain of Tyrosine-protein phosphatase non-receptor type 6 (P29350 whole entry): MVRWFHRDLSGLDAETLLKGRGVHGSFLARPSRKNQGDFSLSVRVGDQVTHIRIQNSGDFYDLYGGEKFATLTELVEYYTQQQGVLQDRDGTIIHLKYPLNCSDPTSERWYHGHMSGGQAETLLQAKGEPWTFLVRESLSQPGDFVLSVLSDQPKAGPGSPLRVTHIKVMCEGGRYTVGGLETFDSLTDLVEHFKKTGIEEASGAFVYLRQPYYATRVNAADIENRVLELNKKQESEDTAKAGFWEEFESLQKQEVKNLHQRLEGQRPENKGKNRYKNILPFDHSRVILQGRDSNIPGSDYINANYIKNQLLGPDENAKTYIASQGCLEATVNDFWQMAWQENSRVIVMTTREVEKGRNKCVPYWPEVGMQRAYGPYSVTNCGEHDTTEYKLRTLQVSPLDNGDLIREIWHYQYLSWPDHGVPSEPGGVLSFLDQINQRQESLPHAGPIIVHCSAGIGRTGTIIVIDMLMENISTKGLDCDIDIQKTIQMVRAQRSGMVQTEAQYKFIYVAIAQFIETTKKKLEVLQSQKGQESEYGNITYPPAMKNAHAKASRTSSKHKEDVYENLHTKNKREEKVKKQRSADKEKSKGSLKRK

Curvularia australiensis = assay: Antifungal activity against Curvularia australiensis BY01 assessed as growth inhibition at 0.6 mM measured after 48 hrs by microbroth dilution method; format: functional; details: BY01, 48 h, read-out: GI; outline: as §2

CC[C@@H](C)C1=C2N=C3OC=CC=C[C@]3(OC)C(=O)N2[C@@H](Cc2ccccc2)C(=O)N1
inactive: inhibition [2]
41 µM: EC50 [8]
< 50%: inhibition of growth at 600 µM (Pyricularia oryzae) | inhibition of growth at 600 µM (Fusarium oxysporum) | inhibition of growth at 600 µM [7] | inhibition of growth at 600 µM (Curvularia australiensis)
14 to 87 µM: IC50 [1] | IC50 [3] | IC50 [4] | IC50 [5] | IC50 [6] | IC50 [9]
